Experimental data of several laboratories.
Each line is one published result; the experiments were not run side by side.
Observed: cell growth or viability

Compound | cell line | assay | setting | endpoint | value
NC(=O)C1CN(C(=O)CCl)c2ccccc2O1 (stereo not shown) | BT-474 | fluorescence | 5 days | IC50 | 17.5 µM
CC(C)(C)c1cnc(CSc2cnc(NC(=O)C3CCN(C(=O)CCCCCCCN4Cc5cc6c(cc5C4)C(=O)N(C4CCC(=O)NC4=O)C6=O)CC3)s2)o1 (stereo not shown) | MES-SA | MTT |  | IC50 | 0.0853 µM
Cc1nc(NC(=O)N2CCC[C@H]2C(N)=O)sc1-c1ccnc(C(C)(C)C(F)(F)F)c1 | NCI-H1563 | ATP luminescence | 5 days | EC50 | 7.42 µM
CO[C@H]1[C@H](O[C@H]([C@H]2O[C@@H](n3ccc(=O)[nH]c3=O)[C@H](O)[C@@H]2O)[C@H](NCCCNC(=O)[C@@H](NC(=O)[C@@H](NC(=O)N[C@H](C(=O)O)C(C)C)[C@@H]2CCN=C(N)N2)[C@@H](OC(=O)CCCCCCCCCCCCN(O)C(=N)N)C(C)C)C(=O)O)O[C@H](CN)[C@H]1O | BT-474 | WST-1 |  | IC50 | 0.85 µM
COc1cccc2c1C(=O)c1c(O)c3c(c(O)c1C2=O)C[C@@](O)(C(=O)CO)C[C@@H]3O[C@H]1C[C@H](N)[C@H](O)[C@H](C)O1 | human Skin fibroblast | MTT | 24 h | IC50 | > 100 µM
CONC(=O)c1cccc2c1cc(C)n2-c1nc2c(c(NCc3ccccc3)n1)CCCN2 | MOLM16 |  | 72 h | IC50 | 0.4 µM
C[C@H]1[C@H](C)CC[C@]2(C(=O)O)CC[C@]3(C)C(=CC[C@@H]4[C@@]5(C)CC[C@H](O)C(C)(C)[C@@H]5CC[C@]43C)[C@H]12 | human Skin fibroblast | MTT | 24 h | IC50 | 32.3 µM
Cc1cc2c(C(=O)O)cccc2n1-c1nc2c(c(NCc3ccccc3)n1)CCCN2 | MOLM16 |  | 72 h | IC50 | 0.7 µM
CO[C@H]1[C@H](O[C@H]([C@H]2O[C@@H](n3ccc(=O)[nH]c3=O)[C@H](O)[C@@H]2O)[C@H](NCCCNC(=O)[C@@H](NC(=O)[C@@H](NC(=O)N[C@H](C(=O)O)C(C)C)[C@@H]2CCN=C(N)N2)[C@@H](O)C(C)C)C(=O)O)O[C@H](CN)[C@H]1O | BT-474 | WST-1 |  | IC50 | > 35 µM
COC(=O)c1cc(C(C)=NNc2nc(-c3ccc(C)cc3)cs2)ccc1O | human Skin fibroblast | MTT | 96 h | IC50 | 10.2 µM
COc1cc([C@@H]2c3cc4c(cc3[C@@H](O[C@@H]3O[C@@H]5CO[C@@H](C)O[C@H]5[C@H](O)[C@H]3O)[C@H]3COC(=O)[C@H]23)OCO4)cc(OC)c1O | SK-HEP1 | SRB | 72 h | IC50 | 2.7 µM
CCc1oc2cc(S(=O)(=O)Nc3ccc(S(=O)(=O)Nc4nccs4)cc3)ccc2c1C(=O)c1cc(Br)c(O)c(Br)c1 | human Skin fibroblast | MTT | 96 h | IC50 | 146 µM
C[C@H](Nc1ccc2c(c1)OCCn1cc(N3C(=O)OC[C@H]3C(F)F)nc1-2)C(N)=O | NCI-H1563 | ATP luminescence | 5 days | EC50 | 0.149 µM
